In the library only some 1.7% were active in any assay of this set; here they are far more common.
CAL PDZ FP-1: untagged CAL PDZ binding inhibitors, primary screen, biochemical, fluorescence polarization, HTS. purified CAL PDZ, TMR-peptide fluorescence polarization, 1 h. inhibition, % at 24.9 µM. 300,000 compounds, 0.92% hits;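 active means mean inhibition of at least 30% with at least half of replicates also reaching 30%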;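 further: 0% = DMSO neutral control and 100% = excess unlabeled competitor peptide PRC23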
CAL PDZ FP-2: CAL PDZ peptide-binding inhibitors, primary screen, biochemical, fluorescence polarization, Cer-tagged CAL PDZ, HTS; Golgi-associated PDZ and coiled-coil motif-containing protein (Homo sapiens), Q9HD26; purified CAL PDZ, TMR-peptide fluorescence polarization, 1 h; inhibition, % at 20 µM; 330,000 compounds, 0.02% hits;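 active means highest replicate inhibition of at least 40%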;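 further: plate controls were DMSO neutral control wells for no effect and unlabeled competitor peptide control wells for full effect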
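material = purified tagged CAL PDZ domain construct (CerCALP) | buffer or medium = sodium phosphate/NaCl buffer pH 7.4 with TCEP, IgG, Thesit | reagent = TMR-labelled reporter peptide T*-PRC34 bound in PDZ groove | incubation = 1 h room-temperature incubation prior to read | measured by = fluorescence polarization (mP) | evaluation = percent inhibition from loss of millipolarization | control set = unlabelled peptide and DMSO controls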
miR-122 sensor: miR-122 Renilla sensor signal increase in Huh7, primary screen, miR-122 inhibitor project, cell-based, single point, plate reader | Huh7 miR-122 Renilla luciferase sensor, 48 h; neutral wells = 0, positive control = 100 | activation (reporter increase), % at 12.5 µM | 340,000 compounds, 0.3% hits | AID 602342, 2012;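 active means mean replicate activation score at least 90 and every replicate individually at or above 90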;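 further: higher luciferase means less miR-122 activity so hits act as miR-122 inhibitors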
F508del corr: F508del CFTR correction, initial screen, CFBE line, single point; CFBE cells, YFP halide quenching; stimulated with forskolin plus potentiator P3; % fluorescence drop versus neutral controls; activity (quench increase), % at 7.58 µM; 350,000 compounds, 0.36% hits;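 active means mean added fluorescence quench of at least 8% versus neutral control, with both replicates also reaching 8%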;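 further: cells transiently co-express mutant CFTR-F508del with the halide-sensitive YFP; corrector assay measuring rescue of mutant channel to the surface after 24 h compound exposure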
PGC1a acetyl inh: inhibitors of PGC1a acetylation signal, primary screen, cell-based, U2OS, AlphaScreen, inhibitor mode. AlphaScreen anti-acetyl-lysine; with virally co-expressed GCN5 acetyltransferase. inhibition, % at 15.6 µM. 350,000 compounds, 0.17% hits. AID 651687, 2012;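 active means every replicate shows inhibition of at least 40%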;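 further: 0% = neutral control wells and 100% = positive control wells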
ARNT-TACC3 inh: disruptors of ARNT/TACC3 protein interaction, primary screen, biochemical, AlphaScreen, single concentration; Transforming acidic coiled-coil-containing protein 3 (Homo sapiens), Q9Y6A5; AID 623870, 2012; 390,000 compounds, 0.66% hits; inhibition, % at 9.99 µM; AlphaScreen His-ARNT PAS-B/GST-TACC3 binding, luminescence; TACC3 fragment carries E629A point mutation;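 active means mean inhibition of replicates at least 50% and at least half of replicates each reaching 50%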;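 further: 0% = complete ARNT plus TACC3 wells and 100% = ARNT alone without TACC3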
* = called active by the depositor; · = no result given; [ ] = dose if it differs, or a comment.

SMILES	CAL PDZ FP-1	CAL PDZ FP-2	miR-122 sensor	F508del corr	PGC1a acetyl inh	ARNT-TACC3 inh
CCOC(=O)c1ccc(S(=O)(=O)NC2CCCCCCC2)n1C	1	-2	128*	·	-11	-7
CC1CCC(NC(=O)c2nn(C)c3c2CSc2ccccc2-3)CC1 (stereo unspecified)	70*	-2	11	0	-12	2
N#CC(C#N)=C1C=C2C=C(N3CCCCCC3)CCC2CC1 (stereo unspecified)	-2	-3	·	67*	·	·
COc1ccc(OC)c(NC(=O)N2CCCC(C(=O)c3ccccc3OC)C2)c1 (stereo unspecified)	77*	0	0	-1	·	7
CN1C(=O)c2cc(NC(=O)c3cccc(F)c3)ccc2OC[C@@H]2O[C@H](CC(=O)O)CC[C@@H]21	·	·	-17[16.7 µM]	0	5	-2
Cc1noc(C)c1COc1cccc(C(=O)OC(C)C#N)c1 (stereo unspecified)	73*	-1	·	-1	2	-2
C[C@H](NC(=O)[C@@H]1[C@@H](CO)[C@@H]2Cn3c(ccc(C4=CCCCC4)c3=O)[C@H]1N2)c1ccccc1	·	·	3[16.7 µM]	-1	0	5
O=C(Nc1nnc(C2=COCCO2)o1)c1ccc([N+](=O)[O-])cc1	-6	1	-1	2	1	41*
C[C@@H]1CN([C@@H](C)CO)C(=O)c2cccc(NC(=O)c3nc4ccccc4s3)c2O[C@H]1CN(C)C(=O)NC1CCCCC1	·	·	-1[16.7 µM]	-3	-2	-1
COC(=O)CCCCCC(CCC(=O)OC)NC(C)=O (stereo unspecified)	-1	0	238*	·	-5	-4
CCC(=O)N1C[C@H](C)[C@H](OC)CN(C)C(=O)c2ccc(NC(=O)NC(C)C)cc2OC[C@H]1C	·	·	·	0	11	·
O=C(O)CSC(C(=O)Nc1ccc(Br)cc1)c1ccc(Cl)cc1 (stereo unspecified)	135*	-1	·	·	·	-2
Cc1cc(-c2c(C)[nH]n(-c3ccc(Cl)cc3)c2=O)n[nH]1	-4	·	9	·	-5	57*
Cn1cnc(S(=O)(=O)N2C[C@H](O)COC[C@H]3O[C@@H](CC(=O)NCc4ccc(F)cc4)CC[C@@H]32)c1	·	·	8[16.7 µM]	-2	1	5
CO[C@@H]1CN(C)C(=O)c2cc(NC(=O)NC(C)C)ccc2OC[C@H](C)N(C(=O)CC2CC2)C[C@H]1C	·	·	-20[16.7 µM]	0	-7	12
COc1ccc(C(CNC(=O)COc2ccc(-c3ccccc3)cc2)N2CCOCC2)cc1 (stereo unspecified)	-2	-3	-7	2	0	3
CC(=O)c1c(C)[nH]c(C(=O)Nc2ccc(C)c(S(=O)(=O)N(C)C)c2)c1C	-4	0	17	-4	-7	6
O=C(Nc1nc(-c2nc3ccccc3s2)cs1)C1CC1	·	-5	-13	-5	-2	-8
O=C(Nc1cccc(S(=O)(=O)N2CCOCC2)c1)c1ccccn1	75*	1	·	-2	·	1
C[C@H]1CCCCO[C@H](CN(C)S(=O)(=O)c2ccc(Cl)cc2)[C@@H](C)CN([C@@H](C)CO)C(=O)c2cc(NS(=O)(=O)c3ccc(F)cc3)ccc2O1	·	·	-4[16.7 µM]	4	-2	-18
COc1ccc2oc(=N)c(C(=O)Nc3ccc(C)cc3)cc2c1	0	0	-1	2	·	0
COc1cc(CC(=O)NC2CCCc3ccccc32)cc(OC)c1OC (stereo unspecified)	43*	-1	·	-1	·	-15
CCCNC(=O)c1ccc2c(=O)c(O)c(-c3ccc(C)cc3)[nH]c2c1	-1	1	·	4	·	3
c1ccc(N2CCN(Cc3nc4ccccc4[nH]3)CC2)nc1	4	-2	5	-2	·	2

Compound activity deposited in PubChem BioAssay by Broad Institute.
